# Assay outcomes deposited in PubChem BioAssay by several laboratories.
# PKD1 inh – inhibitors of human PKD1 kinase; PKD1 kinase fluorescence polarization assay; inhibition, % (no concentration beside the values); hit rate 0.056% among 200,000; in the data active means inhibition above about 50%
# Target sequence (Q15139 whole entry, looked up): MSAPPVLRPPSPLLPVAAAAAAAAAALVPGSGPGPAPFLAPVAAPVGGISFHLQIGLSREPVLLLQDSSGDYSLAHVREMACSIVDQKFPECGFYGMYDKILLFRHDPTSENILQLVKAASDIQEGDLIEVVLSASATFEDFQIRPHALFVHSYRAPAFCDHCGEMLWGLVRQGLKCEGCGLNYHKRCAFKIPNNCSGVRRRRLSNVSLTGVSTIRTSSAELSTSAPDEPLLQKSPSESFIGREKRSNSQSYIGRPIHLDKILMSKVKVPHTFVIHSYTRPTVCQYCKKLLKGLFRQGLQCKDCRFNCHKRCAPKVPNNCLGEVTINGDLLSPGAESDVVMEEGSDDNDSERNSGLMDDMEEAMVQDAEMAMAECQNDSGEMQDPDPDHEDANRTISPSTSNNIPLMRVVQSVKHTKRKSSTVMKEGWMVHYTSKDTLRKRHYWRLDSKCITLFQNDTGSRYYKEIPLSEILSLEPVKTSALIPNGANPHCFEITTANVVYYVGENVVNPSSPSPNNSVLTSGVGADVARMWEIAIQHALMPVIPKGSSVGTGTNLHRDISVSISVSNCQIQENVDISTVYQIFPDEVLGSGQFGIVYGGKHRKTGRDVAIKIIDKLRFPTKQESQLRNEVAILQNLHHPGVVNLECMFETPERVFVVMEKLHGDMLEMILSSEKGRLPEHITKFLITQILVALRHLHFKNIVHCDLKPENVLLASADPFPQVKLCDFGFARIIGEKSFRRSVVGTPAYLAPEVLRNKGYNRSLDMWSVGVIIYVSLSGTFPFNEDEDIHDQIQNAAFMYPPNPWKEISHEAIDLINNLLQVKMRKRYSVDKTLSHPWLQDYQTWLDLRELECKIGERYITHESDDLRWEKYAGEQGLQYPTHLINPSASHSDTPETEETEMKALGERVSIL
# Rad51 HR inh – Rad51 (human) homologous recombination inhibition; hit rate 0.085% among 200,000; inhibition, % at 10 µM; hRad51 DNA strand exchange, fluorescence dequenching; AID 1385; Q06609;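 active means inhibition above 40% at the single screening dose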
#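 material = hRad51 filaments on single-stranded DNA | reagent = Donor/quencher-labelled 47-bp dsDNA substrate | compound = 10 µM final, single point | schedule = strand-exchange reaction 15 min at room temperature | measured by = fluorescein emission 520 nm, excitation 485 nm | read-out basis = % inhibition versus plate control and blank means | benchmarks = plate controls and plate blanks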
# ROMK primary – human ROMK K+ channel modulation, primary screen; AID 1918; Tet-inducible ROMK, thallium flux fluorescence; actives lie on both sides; hit rate 2% among 130,000; P48048; B-score at 10 µM;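 active means signal ratio slope over the read window, or its plate-corrected B-score, at least 3 SD from the plate mean, either direction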;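 further: B-score of the F/F0 ratio slope over 7 to 12 s after thallium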
# Cl transport mod – modulates chloride dependent transport by human KCC2; B-score of Tl+ flux slope (higher = more flux/activation; lower = inhibition) at 10 µM; KCC2 cells, thallium flux FluoZin-2 fluorescence; Q9H2X9; AID 1456; hit rate 2.2% among 190,000;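 active means thallium flux slope and its plate-corrected score both differing from the plate sample mean at a set confidence after two filtering rounds, in either direction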;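 further: slope of fluorescence scaled to starting intensity during 10 to 20 s after thallium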
# KCC2 sec1 – confirmation of human KCC2 transport modulators | shares compounds with Cl transport mod | HEK293-KCC2, thallium flux, FluoZin2 fluorescence; hits give high values | normalised thallium flux (F/F0 slope) at 10 µM | hit rate 15% among 3,700 | AID 1713;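 active means thallium flux slope above the same plate's solvent-only control mean plus 3 SD; inconclusive means the two replicate wells disagree; inactive means no significant difference from solvent-only control wells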
# KCC2 bumet counter – thallium flux despite bumetanide block in KCC2 cells, secondary assay 3; shares compounds with Cl transport mod; HEK293-KCC2 + bumetanide/ouabain, thallium flux FluoZin2; hits give high values; normalized thallium flux at 10 µM; hit rate 49% among 3,700; AID 1714;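 active means thallium entry rate above the same plate's blocked-transporter control wells by more than 3 SD; inconclusive means the two repeat wells disagree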;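 further: raw slope of fluorescence over initial fluorescence between 10 and 20 s after thallium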
# KCC2 secondary2 – KCC2 (human) modulation, second secondary assay. hit rate 23% among 3,700. shares compounds with Cl transport mod. HEK293-KCC2, thallium flux FluoZin2 fluorescence; actives lie on both sides; F/F0 rise rate, 10–20 s post-thallium. normalized thallium flux at 10 µM;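 active means thallium flux slope more than 3 SD above or below the plate's solvent-only control mean, mostly below; inconclusive means the two repeat wells disagreed; inactive means no significant shift from solvent-only controls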
# HEK293 Tl flux – acts in parental HEK cells, KCC2 counter-screen; shares compounds with Cl transport mod; HEK293 parental cells, thallium flux FluoZin2, ouabain; baseline-ratio fluorescence slope, 10–20 s after thallium; thallium flux rate (normalised fluorescence) at 10 µM; hit rate 46% among 3,700; AID 1716;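 active means thallium flux rate significantly above the same plate's solvent-only control wells, beyond their mean plus 3 SD; inconclusive means the two replicate wells gave conflicting results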
# KCC2 ouabain – confirmation of human KCC2 modulators with ouabain; shares compounds with Cl transport mod; hit rate 48% among 3,700; raw Tl+ flux slope (below DMSO = inhibition, above = activation) at 10 µM; HEK293-KCC2, thallium flux FluoZin2 fluorescence; bidirectional: low = inhibitor, high = activator;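 active means thallium flux slope beyond 3 SD from same-plate DMSO control mean in most replicates, usually higher, sometimes lower; inconclusive means repeat tests gave conflicting results; inactive means no significant difference from controls in most replicates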;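 further: slope of initial-normalized fluorescence between seconds 10 and 20 after thallium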
# HEK counter2 – acts in parental HEK cells, second KCC2 counter-screen | AID 1718 | hit rate 33% among 3,700 | shares compounds with Cl transport mod | HEK293 parental, thallium flux FluoZin-2 fluorescence slope | thallium flux slope at 10 µM;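 active means thallium flux slope above the same plate's solvent-control mean plus 3 SD in both duplicate wells; inconclusive means duplicate wells that disagreed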;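 further: run without ouabain in cells lacking the KCC2 cotransporter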
# Numbers stand for hits; - = inactive; ? = inconclusive; . = no result given. Shown are actives, neighbours in structure and some others; about 3% of the full set was active somewhere.
SMILES,PKD1 inh,Rad51 HR inh,ROMK primary,Cl transport mod,KCC2 sec1,KCC2 bumet counter,KCC2 secondary2,HEK293 Tl flux,KCC2 ouabain,HEK counter2
S=c1[nH]nc(-c2ccccc2)n1/N=C/c1ccc(-c2ccccc2Cl)o1,-,.,-,6.79,-,0.0135,?,0.0196,0.0269,0.0182
Cc1ccc2[nH]cc(C(=O)CN3CCN(C)CC3)c2c1,-,-,.,-,.,.,.,.,.,.
COCCNC(=S)NC(=O)c1ccc(C(C)(C)C)cc1,-,-,.,8.4,-,0.025,-,?,-,-
CCC1=NN2C(=N)/C(=C\c3cccn3-c3ccc(C)cc3C)C(=O)N=C2S1,-,-,-,8.57,-,0.0554,-,0.0197,0.04,?
Brc1cc2c(cc1C1Nc3ccccc3C3C=CCC31)OCO2 (stereo not drawn),-,-,-,-,.,.,.,.,.,.
COc1ccc(NC(=O)NC23CC4(C)CC(C)(CC(C)(C4)C2)C3)cc1OC,-,-,.,-,.,.,.,.,.,.
COc1ccc(N/C(N)=N/c2nc(CSc3ccc(C)cc3)cc(=O)[nH]2)cc1,-,-,-,.,-,-,-,-,-,-
O=C(CC(Cc1ccccc1)c1ccco1)NC1CCCCC1 (stereo not drawn),-,-,.,.,-,-,0.028,-,0.013,-
COCCN(C(=O)CSc1nc2ccccc2c(=O)n1CC(C)C)c1c(N)n(Cc2ccccc2)c(=O)[nH]c1=O,-,-,-,13,0.012,0.054,-,0.024,0.05,0.016
CSc1nc(SC(C)C(=O)O)c2c3c(sc2n1)COC(C)(C)C3 (stereo not drawn),.,-,-,4.8,-,0.02,?,0.032,0.034,0.021
O=c1c2sccc2[nH]c(=S)n1Cc1ccccc1,-,-,-,68,-,0.11,0.084,0.086,0.094,0.079
CCOC(=O)N1CCN(C(=O)CCCn2c(=S)[nH]c3ccc(Br)cc3c2=O)CC1,-,-,.,8.69,-,0.00892,-,0.00974,-,-
CCCn1c(SCC(=O)N2CCCCC2)nnc1-c1ccco1,-,-,.,5.6,-,-,-,-,-,-
C=C(C)COc1ccc(-c2[nH]ncc2-c2ccccc2)c(O)c1,-,-,.,-4.4,-,?,-,-,-,-
CC/S(C)=N/S(=O)(=O)c1ccc(C)cc1 (stereo not drawn),-,-,-,-,.,.,.,.,.,.
O=C(Nc1cccc(NC(=O)c2ncn[nH]2)c1)c1cccc(Cl)c1,-,-,-,.,.,.,.,.,.,.
Cc1ccc2c(c1)N(C(=O)CSc1nncn1C)C(C)(C)c1ssc(=S)c1-2,-,-,.,-,.,.,.,.,.,.
O=C(NC1CCCCC1)c1sc(=S)n2c1[nH]c(=O)c1ccccc12,-,-,-,8.7,-,0.033,0.041,0.025,0.035,0.027
Cc1csc(N(C)C(=O)CSc2nnc(COc3cccc4ccccc34)o2)n1,-,-,.,.,-,-,-,-,0.015,-
Cc1cccc(C)c1-n1cccc1/C=C1/C(=N)N2C(=NC1=O)SN=C2S(C)(=O)=O,-,-,-,-4.51,-,-,-,-,0.0148,-
O=C(Oc1cc(-c2ccccc2)no1)c1ccc(Cl)cc1,-,.,-,-5.5,-,-,-,-,-,-
CN(C)S(=O)(=O)c1cccc(NC(=S)NN=C(Cc2ccccc2)Cc2ccccc2)c1,-,-,.,5.9,-,0.0099,-,0.014,-,0.016
O=C(Nc1ccc(Cl)cn1)c1ccc(COc2ccccc2Br)o1,-,-,-,-,.,.,.,.,.,.
O=C(C1CCN(S(=O)(=O)c2cccc3cccnc23)CC1)N1CCN(c2ccc(Cl)cc2)CC1,-,-,.,-3.73,-,?,-,-,-,-
CC1(/[N+]([O-])=C/c2ccccc2F)CCCCC1=O (stereo not drawn),-,-,-,-,.,.,.,.,.,.
SMILES,PKD1 inh,Rad51 HR inh,ROMK primary,Cl transport mod,KCC2 sec1,KCC2 bumet counter,KCC2 secondary2,HEK293 Tl flux,KCC2 ouabain,HEK counter2
COc1ccc(N2CCN(C(=S)NCc3ccccc3)CC2)cc1,-,-,-,-,.,.,.,.,.,.
CCc1ccc(OCc2nnc(SCC(=O)Nc3cccc(C(=O)N4CCOCC4)c3)o2)cc1,-,-,-,-3.38,-,-,-,-,-,-
S=C(NCCCN1CCOCC1)NCCCN1CCOCC1,-,-,-,-,.,.,.,.,.,.
CCn1c(NC(C)=O)nc2ccccc21,-,-,-,-,.,.,.,.,.,.
Cc1ccc(C(=O)Nc2nc(=O)n(C(=O)CC(C)C)s2)cc1,-,-,.,-,.,.,.,.,.,.
COC(=O)CNC(=O)COC(=O)c1ccc(Cl)nc1,-,-,-,-,.,.,.,.,.,.
Cc1ccc(C(=O)/C=C/c2ccccc2[N+](=O)[O-])cc1,-,-,-,-,.,.,.,.,.,.
COc1ccc(NC(=O)CSc2nnc(NC(=O)c3ccc(S(=O)(=O)N4CCOCC4)cc3)s2)cc1,-,-,-,-,.,.,.,.,.,.
O=C(CCN1C(=O)c2ccccc2S1(=O)=O)Nc1nc2c(s1)CCCC2,-,-,.,-3.78,-,-,-,-,0.0152,-
CCn1c(CCNC(=O)c2ccc(OC)cc2)nnc1SCC(=O)Nc1ccccc1F,-,-,-,-,.,.,.,.,.,.
CCn1c(=O)c([N+](=O)[O-])c(N2CCSCC2)c2ccccc21,.,-,.,-,.,.,.,.,.,.
c1ccc(CSc2ncnc3c2cnn3Cc2ccccc2)cc1,-,-,-,-,.,.,.,.,.,.
CCOc1ncccc1C(=O)OCC(=O)c1ccc(F)cc1,-,-,-,-,.,.,.,.,.,.
CCN1CCN(c2ccc(NC(=O)c3cccc(F)c3)cc2Cl)CC1,-,-,-,-,.,.,.,.,.,.
COC(=O)CN1C(=S)N(c2ccc(OC)cc2)C(=O)/C1=C/c1ccc(OC)cc1,-,-,-,-,.,.,.,.,.,.
COc1ccc(NC(=O)c2nc3ccccc3s2)cc1,-,.,-,-,.,.,.,.,.,.
Cc1ccc(C(=O)CSc2nnc(-c3ccco3)n2Cc2ccccc2)cc1,-,-,.,-3.2,-,-,-,?,0.013,-
CC(C)Cn1c(SCC(=O)NC(=O)Nc2ccc3c(c2)OCCO3)nc2ccccc2c1=O,-,-,.,16.7,0.0142,0.0436,-,?,0.039,?
Cc1nc(C)c(C(=O)NNS(=O)(=O)c2ccc3ccccc3c2)s1,-,-,-,-,.,.,.,.,.,.
CCOC(=O)c1[nH]c(C=O)c(C(=O)OCC)c1C,-,-,.,26,-,0.051,0.04,0.029,0.044,0.031
Cc1cccc(OCc2n[nH]c(=S)n2-c2ccccc2)c1,-,-,-,-,.,.,.,.,.,.
Cc1[nH]c(=S)c(C#N)c(C)c1Cc1ccccc1,.,.,-,.,.,.,.,.,.,.
CCOc1ncccc1C(=O)N1CCN(Cc2ccc3c(c2)OCO3)CC1,-,-,.,4.79,-,-,-,-,-,-
CC(=O)NS(=O)(=O)c1ccc(NC(=S)NC(=O)Cc2ccccc2)cc1,-,-,-,.,.,.,.,.,.,.
